Data: ChEMBL document CHEMBL3585281, “Antibacterial Labdane Diterpenoids from Vitex vestita” (2015)
Converted amounts (≈) assume the structure as drawn. Each block holds one compound with its values, some of them ahead of it.

Legend:
Type in all cases: functional
HCT-116 [1] = assay: Cytotoxicity against human HCT116 cells assessed as growth inhibition at 10^-6 M after 72 hrs by MTS assay relative to control; conditions: HCT-116, 72 h, read-out: GI
Method in brief: (§1)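 Cells from ATCC; HCT-116 grown in RPMI 1640 and MRC5 in DMEM, each with 10% FCS and 1% glutamine, 37 °C, 5% CO2. Seeded at 2.5 × 10^3 cells/well, cultured 24 h, then exposed to compounds at 1 and 10 μM final for 72 h. MTS read-out, absorbance 490 nm; percent index from treated/control OD490 × 100, three experiments.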

MRC5 [2] = assay: Cytotoxicity against human MRC5 cells assessed as growth inhibition at 10^-5 M after 72 hrs by MTS assay relative to control; conditions: MRC5, 72 h, read-out: GI; method in brief: as §1
MRC5 [3] = assay: Cytotoxicity against human MRC5 cells assessed as growth inhibition at 10^-6 M after 72 hrs by MTS assay relative to control; conditions: MRC5, 72 h, read-out: GI; method in brief: as §1
HCT-116 [4] = assay: Cytotoxicity against human HCT116 cells assessed as growth inhibition at 10^-5 M after 72 hrs by MTS assay relative to control; conditions: HCT-116, 72 h, read-out: GI; method in brief: as §1
Corynebacterium striatum = assay: Antibacterial activity against Corynebacterium striatum N840 after 18 hrs by agar dilution method; conditions: N840, 18 h
Method in brief: (§2)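 Agar-dilution MIC against Gram-positive strains. Compounds in DMSO, geometric dilutions giving final 100−0.75 mg/L in Mueller Hinton agar. Strains grown 18 h at 37 °C in trypticase soy broth, diluted in sterile water, spotted by Steers inoculator (about 1000 UFC/spot). Plates incubated 18 h at 37 °C; DMSO blank; ofloxacin positive control. MIC = lowest concentration with no visible growth.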

Enterococcus gallinarum [5] = assay: Antibacterial activity against Enterococcus gallinarum N489 after 18 hrs by agar dilution method; conditions: N489, 18 h; method in brief: as §2
Enterococcus hirae = assay: Antibacterial activity against Enterococcus hirae CIP 5855 after 18 hrs by agar dilution method; conditions: CIP 5855, 18 h; method in brief: as §2
Staphylococcus aureus [6] = assay: Antibacterial activity against Staphylococcus aureus ATCC 9144 oxford after 18 hrs by agar dilution method; method in brief: as §2
Enterococcus faecium [7] = assay: Antibacterial activity against Enterococcus faecium N823 after 18 hrs by agar dilution method; conditions: N823, 18 h; method in brief: as §2
Enterococcus durans = assay: Antibacterial activity against Enterococcus durans CIP 104999 after 18 hrs by agar dilution method; conditions: CIP 104999, 18 h; method in brief: as §2
Enterococcus gallinarum [8] = assay: Antibacterial activity against Enterococcus gallinarum N492 after 18 hrs by agar dilution method; conditions: N492, 18 h; method in brief: as §2
Enterococcus faecalis [9] = assay: Antibacterial activity against Enterococcus faecalis N520 after 18 hrs by agar dilution method; conditions: N520, 18 h; method in brief: as §2
Bacillus cereus [10] = assay: Antibacterial activity against Bacillus cereus N190 after 18 hrs by agar dilution method; conditions: N190, 18 h; method in brief: as §2
Staphylococcus aureus [11] = assay: Antibacterial activity against Staphylococcus aureus CIP 53154 after 18 hrs by agar dilution method; conditions: CIP 53154, 18 h; method in brief: as §2
[12] = test system: Staphylococcus epidermidis; assay: Antibacterial activity against Staphylococcus epidermidis CIP 53124 after 18 hrs by agar dilution method; conditions: CIP 53124, 18 h; method in brief: as §2
Enterococcus faecium [13] = assay: Antibacterial activity against Enterococcus faecium CIP 107387 after 18 hrs by agar dilution method; conditions: CIP 107387, 18 h; method in brief: as §2
Listeria monocytogenes [14] = assay: Antibacterial activity against Listeria monocytogenes N851 after 18 hrs by agar dilution method; conditions: N851, 18 h; method in brief: as §2
[15] = test system: Staphylococcus haemolyticus; assay: Antibacterial activity against Staphylococcus haemolyticus CIP 8156 after 18 hrs by agar dilution method; conditions: CIP 8156, 18 h; method in brief: as §2
Enterococcus faecium [16] = assay: Antibacterial activity against Enterococcus faecium N733 after 18 hrs by agar dilution method; conditions: N733, 18 h; method in brief: as §2
Listeria monocytogenes [17] = assay: Antibacterial activity against Listeria monocytogenes CIP 103575 after 18 hrs by agar dilution method; conditions: CIP 103575, 18 h; method in brief: as §2
[18] = test system: Enterococcus casseliflavus; assay: Antibacterial activity against Enterococcus casseliflavus N487 after 18 hrs by agar dilution method; conditions: N487, 18 h; method in brief: as §2
Listeria monocytogenes [19] = assay: Antibacterial activity against Listeria monocytogenes N783 after 18 hrs by agar dilution method; conditions: N783, 18 h; method in brief: as §2
Bacillus cereus [20] = assay: Antibacterial activity against Bacillus cereus N349 after 18 hrs by agar dilution method; conditions: N349, 18 h; method in brief: as §2
Enterococcus faecium [21] = assay: Antibacterial activity against Enterococcus faecium CIP 103014 after 18 hrs by agar dilution method; conditions: CIP 103014, 18 h; method in brief: as §2
Enterococcus faecalis [22] = assay: Antibacterial activity against Enterococcus faecalis CIP 103214 after 18 hrs by agar dilution method; conditions: CIP 103214, 18 h; method in brief: as §2
Listeria innocua = assay: Antibacterial activity against Listeria innocua E044 after 18 hrs by agar dilution method; conditions: E044, 18 h; method in brief: as §2
Mammaliicoccus sciuri = assay: Antibacterial activity against Staphylococcus sciuri N993 after 18 hrs by agar dilution method; conditions: N993, 18 h; method in brief: as §2
Staphylococcus aureus [23] = assay: Antibacterial activity against Staphylococcus aureus ATCC 25923 after 18 hrs by agar dilution method; conditions: ATCC 25923, 18 h; method in brief: as §2
Bacillus cereus [24] = assay: Antibacterial activity against Bacillus cereus CIP 6624 after 18 hrs by agar dilution method; conditions: CIP 6624, 18 h; method in brief: as §2
[25] = test system: Staphylococcus saprophyticus; assay: Antibacterial activity against Staphylococcus saprophyticus CIP 76125 after 18 hrs by agar dilution method; conditions: CIP 76125, 18 h; method in brief: as §2
Enterococcus faecium [26] = assay: Antibacterial activity against Enterococcus faecium N490 after 18 hrs by agar dilution method; conditions: N490, 18 h; method in brief: as §2
Enterococcus faecium [27] = assay: Antibacterial activity against Enterococcus faecium N507 after 18 hrs by agar dilution method; conditions: N507, 18 h; method in brief: as §2
Enterococcus gallinarum [28] = assay: Antibacterial activity against Enterococcus gallinarum CIP 105985 after 18 hrs by agar dilution method; conditions: CIP 105985, 18 h; method in brief: as §2
Staphylococcus aureus [29] = assay: Antibacterial activity against Staphylococcus aureus CRBIP 2121 after 18 hrs by agar dilution method; conditions: CRBIP 2121, 18 h; method in brief: as §2
Streptococcus agalactiae = assay: Antibacterial activity against Streptococcus agalactiae CIP 103227 after 18 hrs by agar dilution method; conditions: ATCC 13813, 18 h; method in brief: as §2
Bacillus cereus [30] = assay: Antibacterial activity against Bacillus cereus N258 after 18 hrs by agar dilution method; conditions: N258, 18 h; method in brief: as §2
Bacillus spizizenii = assay: Antibacterial activity against Bacillus subtilis ATCC 6633 after 18 hrs by agar dilution method; conditions: ATCC 6633, 18 h; method in brief: as §2
Listeria monocytogenes [31] = assay: Antibacterial activity against Listeria monocytogenes N836 after 18 hrs by agar dilution method; conditions: N836, 18 h; method in brief: as §2
Staphylococcus aureus [32] = assay: Antibacterial activity against Staphylococcus aureus CIP 7625 after 18 hrs by agar dilution method; conditions: CIP 7625, 18 h; method in brief: as §2
Enterococcus faecalis [33] = assay: Antibacterial activity against Enterococcus faecalis CIP 104676 after 18 hrs by agar dilution method; conditions: CIP 104676, 18 h; method in brief: as §2
Staphylococcus aureus [34] = assay: Antibacterial activity against Staphylococcus aureus CIP 483 after 18 hrs by agar dilution method; conditions: CIP 483, 18 h; method in brief: as §2
[35] = test system: Staphylococcus lugdunensis; assay: Antibacterial activity against Staphylococcus lugdunensis ATCC 43809 after 18 hrs by agar dilution method; conditions: ATCC 43809, 18 h; method in brief: as §2
Enterococcus avium = assay: Antibacterial activity against Enterococcus avium CIP 104053 after 18 hrs by agar dilution method; conditions: CIP 104053, 18 h; method in brief: as §2
[36] = test system: Staphylococcus intermedius; assay: Antibacterial activity against Staphylococcus intermedius N987 after 18 hrs by agar dilution method; conditions: N987, 18 h; method in brief: as §2
Enterococcus faecalis [37] = assay: Antibacterial activity against Enterococcus faecalis N491 after 18 hrs by agar dilution method; conditions: N491, 18 h; method in brief: as §2
[38] = test system: Enterococcus casseliflavus; assay: Antibacterial activity against Enterococcus casseliflavus CIP 103018 after 18 hrs by agar dilution method; conditions: CIP 103018, 18 h; method in brief: as §2
Enterococcus faecalis [39] = assay: Antibacterial activity against Enterococcus faecalis N518 after 18 hrs by agar dilution method; conditions: N518, 18 h; method in brief: as §2
Staphylococcus aureus [40] = assay: Antibacterial activity against Staphylococcus aureus CIP 5710 after 18 hrs by agar dilution method; conditions: CIP 5710, 18 h; method in brief: as §2
[41] = test system: Staphylococcus saprophyticus; assay: Antibacterial activity against Staphylococcus saprophyticus E260 after 18 hrs by agar dilution method; conditions: E260, 18 h; method in brief: as §2
Staphylococcus aureus [42] = assay: Antibacterial activity against Staphylococcus aureus CIP 53156 after 18 hrs by agar dilution method; conditions: CIP 53156, 18 h; method in brief: as §2

SMILES: C=C1C[C@@H](O)[C@H]2C(C)(C)CCC[C@]2(C)[C@H]1CCC1=CC(=O)OC1O (some centres undefined)
- inhibition of growth at 1 µM (HCT-116 [1]): 0%
- inhibition of growth at 10 µM (MRC5 [2]): 28%
- inhibition of growth at 1 µM (MRC5 [3]): 5%
- inhibition of growth at 10 µM (HCT-116 [4]): 38%

- MIC (Corynebacterium striatum): > 188 µM
- MIC (Enterococcus gallinarum [5]): > 188 µM
- MIC (Enterococcus hirae): > 188 µM
- MIC (Staphylococcus aureus [6]): > 188 µM
- MIC (Enterococcus faecium [7]): 50 µM (≈ 15.9 µg/mL)
- MIC (Enterococcus durans): 50 µM (≈ 15.9 µg/mL)
- MIC (Enterococcus gallinarum [8]): > 188 µM
- MIC (Enterococcus faecalis [9]): 50 µM (≈ 15.9 µg/mL)
- MIC (Bacillus cereus [10]): ≤ 188 µM
- MIC (Staphylococcus aureus [11]): > 188 µM
- MIC [12]: > 188 µM
- MIC (Enterococcus faecium [13]): > 188 µM
- MIC (Listeria monocytogenes [14]): > 188 µM
- MIC (Enterococcus faecium [16]): 50 µM (≈ 15.9 µg/mL)
- MIC (Listeria monocytogenes [17]): > 188 µM
- MIC [18]: > 188 µM
- MIC (Listeria monocytogenes [19]): > 188 µM
- MIC (Bacillus cereus [20]): ≤ 188 µM
- MIC (Enterococcus faecium [21]): > 188 µM
- MIC (Enterococcus faecalis [22]): 50 µM (≈ 15.9 µg/mL)
- MIC (Listeria innocua): > 188 µM
- MIC (Mammaliicoccus sciuri): > 188 µM
- MIC (Staphylococcus aureus [23]): > 188 µM
- MIC (Bacillus cereus [24]): ≤ 188 µM
- MIC [25]: > 188 µM
- MIC (Enterococcus faecium [26]): ≤ 188 µM
- MIC (Enterococcus faecium [27]): 50 µM (≈ 15.9 µg/mL)
- MIC (Enterococcus gallinarum [28]): > 188 µM
- MIC (Staphylococcus aureus [29]): > 188 µM
- MIC (Streptococcus agalactiae): 50 µM (≈ 15.9 µg/mL)
- MIC (Bacillus cereus [30]): ≤ 188 µM
- MIC (Bacillus spizizenii): > 188 µM
- MIC (Listeria monocytogenes [31]): > 188 µM
- MIC (Staphylococcus aureus [32]): > 188 µM
- MIC (Enterococcus faecalis [33]): 50 µM (≈ 15.9 µg/mL)
- MIC (Staphylococcus aureus [34]): > 188 µM
- MIC [35]: > 188 µM
- MIC (Enterococcus avium): > 188 µM
- MIC [36]: > 188 µM
- MIC (Enterococcus faecalis [37]): 50 µM (≈ 15.9 µg/mL)
- MIC [38]: > 188 µM
- MIC (Enterococcus faecalis [39]): 50 µM (≈ 15.9 µg/mL)
- MIC (Staphylococcus aureus [40]): > 188 µM
- MIC [41]: > 188 µM
- MIC (Staphylococcus aureus [42]): > 188 µM
SMILES: C=C1CC[C@H]2C(C)(C)CCC[C@]2(C)[C@H]1C[C@@H](O)C1=CC(=O)OC1
- inhibition of growth at 1 µM (HCT-116 [1]): 3%
- MIC [15]: > 188 µM
- inhibition of growth at 10 µM (MRC5 [2]): 86%
- inhibition of growth at 1 µM (MRC5 [3]): 34%
- inhibition of growth at 10 µM (HCT-116 [4]): 68%
